# Test results taken from ChEMBL document CHEMBL1154743, “A novel potent nicotinamide phosphoribosyltransferase inhibitor synthesized via click chemistry” (J Med Chem, 2010).
# Active and inactive are the calls of the source. No cut-off for these calls is given here.
# Legend:
# [1] = tested on: SH-SY5Y; experiment: Cytotoxicity against human SH-SY5Y cells assessed as cell viability after 48 hrs by MTT assay; format: functional, cell-based
# Method in brief: (§1)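 SH-SY5Y cells incubated with compound for 48 h and viability measured by MTT. Values are mean ± SEM of 8-12 determinations.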
# [2] = tested on: RXF 393; experiment: Growth inhibition of human RXF393 cells by sulforhodamine B assay; format: functional
# [3] = tested on: BT-549; experiment: Growth inhibition of human BT549 cells by sulforhodamine B assay; format: functional
# [4] = tested on: EKVX; experiment: Growth inhibition of human EKVX cells by sulforhodamine B assay; format: functional
# [5] = tested on: SH-SY5Y; experiment: Cytotoxicity against human SH-SY5Y cells assessed as reduction of total cellular NAD(P) level at 1 uM relative to control; format: functional; parameters: scale not given: the % may be the effect or the level left
# [6] = tested on: NCI-H460; experiment: Growth inhibition of human NCI-H460 cells by sulforhodamine B assay; format: functional
# [7] = tested on: OVCAR-5; experiment: Growth inhibition of human OVCAR5 cells by sulforhodamine B assay; format: functional
# [8] = tested on: SH-SY5Y; experiment: Induction of autophagy in human SH-SY5Y cells assessed as LC3/phosphotidylethanolamine coupling after 40 hrs by Western blot analysis; format: functional, cell-based
# Method in brief: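 Western blot of LC3-I and LC3-II, with tubulin as reference, in untreated and treated cells exposed to 10 nM compound. Six independent experiments were run, using two LC3 antibodies from different sources.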
# [9] = tested on: SH-SY5Y; experiment: Cytotoxicity against human SH-SY5Y cells assessed as reduction of total cellular NAD(P) level at 300 nM relative to control; format: functional; parameters: scale not given: the % may be the effect or the level left
# Method in brief: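 Total cellular NAD levels in SH-SY5Y cells screened at a single fixed concentration of 300 nM. Expressed relative to control, n = 10.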
# [10] = tested on: MCF7; experiment: Growth inhibition of human MCF7 cells by sulforhodamine B assay; format: functional
# [11] = tested on: DU-145; experiment: Growth inhibition of human DU145 cells by sulforhodamine B assay; format: functional
# [12] = tested on: IGROV-1; experiment: Growth inhibition of human IGROV1 cells by sulforhodamine B assay; format: functional
# [13] = tested on: UACC-257; experiment: Growth inhibition of human UACC257 cells by sulforhodamine B assay; format: functional
# [14] = tested on: SH-SY5Y; experiment: Cytotoxicity against human SH-SY5Y cells assessed as cell viability after 48 hrs by MTT assay relative to control; format: functional; method in brief: as §1
# [15] = tested on: 786-0; experiment: Growth inhibition of human 786-0 cells by sulforhodamine B assay; format: functional
# [16] = tested on: KM12; experiment: Growth inhibition of human KM12 cells by sulforhodamine B assay; format: functional
# [17] = tested on: CAKI-1; experiment: Growth inhibition of human Caki1 cells by sulforhodamine B assay; format: functional
# [18] = tested on: OVCAR-4; experiment: Growth inhibition of human OVCAR4 cells by sulforhodamine B assay; format: functional
# [19] = tested on: SNB-19; experiment: Growth inhibition of human SNB19 cells by sulforhodamine B assay; format: functional
# [20] = tested on: MDA-MB-468; experiment: Growth inhibition of human MDA-MB-468 cells by sulforhodamine B assay; format: functional
# [21] = tested on: A549; experiment: Growth inhibition of human A549 cells by sulforhodamine B assay; format: functional
# [22] = tested on: M14; experiment: Growth inhibition of human M14 cells by sulforhodamine B assay; format: functional
# [23] = tested on: PC-3; experiment: Growth inhibition of human PC3 cells by sulforhodamine B assay; format: functional
# [24] = tested on: SNB-75; experiment: Growth inhibition of human SNB75 cells by sulforhodamine B assay; format: functional
# [25] = tested on: ACHN; experiment: Growth inhibition of human ACHN cells by sulforhodamine B assay; format: functional
# [26] = read-out: LC50 (the source's name)
smiles,measurement,setting,value
O=C(CCCCCCCn1cc(-c2cccnc2)nn1)Nc1ccccc1-c1ccccc1,IC50,[1],0.0038 µM
same,GI50,[2],100 µM
same,TGI,[2],> 100 µM
same,CC50,[2]; [26],> 100 µM
same,GI50,[3],1.7 µM
same,TGI,[3],39.3 µM
same,CC50,[3]; [26],> 100 µM
same,GI50,[4],8.46 µM
same,TGI,[4],> 100 µM
same,CC50,[4]; [26],> 100 µM
same,Activity,[5],11.6%
same,GI50,[6],0.724 µM
same,TGI,[6],> 100 µM
same,CC50,[6]; [26],> 100 µM
same,GI50,[7],0.268 µM
same,TGI,[7],> 100 µM
same,CC50,[7]; [26],> 100 µM
same,Activity,[8],Active
same,Activity,[9],9.9%
same,GI50,[10],3.42 µM
same,TGI,[10],50.1 µM
same,CC50,[10]; [26],> 100 µM
same,GI50,[11],0.702 µM
same,TGI,[11],> 100 µM
same,CC50,[11]; [26],> 100 µM
same,GI50,[12],0.272 µM
same,TGI,[12],> 100 µM
same,CC50,[12]; [26],> 100 µM
same,GI50,[13],13.3 µM
same,TGI,[13],30.3 µM
same,CC50,[13]; [26],69.3 µM
same,Activity,[14],24%
same,GI50,[15],7.33 µM
same,TGI,[15],> 100 µM
same,CC50,[15]; [26],> 100 µM
same,GI50,[16],1.03 µM
same,TGI,[16],27.2 µM
same,CC50,[16]; [26],> 100 µM
same,GI50,[17],0.776 µM
same,TGI,[17],> 100 µM
same,CC50,[17]; [26],> 100 µM
same,GI50,[18],31.6 µM
same,TGI,[18],> 100 µM
same,CC50,[18]; [26],> 100 µM
same,GI50,[19],0.45 µM
same,TGI,[19],> 100 µM
same,CC50,[19]; [26],> 100 µM
same,GI50,[20],7.34 µM
same,TGI,[20],> 100 µM
same,CC50,[20]; [26],> 100 µM
same,GI50,[21],2.1 µM
same,TGI,[21],> 100 µM
same,CC50,[21]; [26],> 100 µM
same,GI50,[22],0.166 µM
same,TGI,[22],20.7 µM
same,CC50,[22]; [26],> 100 µM
same,GI50,[23],0.467 µM
same,TGI,[23],42.8 µM
same,CC50,[23]; [26],> 100 µM
same,GI50,[24],29.8 µM
same,TGI,[24],> 100 µM
same,CC50,[24]; [26],> 100 µM
same,GI50,[25],18.7 µM
same,TGI,[25],> 100 µM
same,CC50,[25]; [26],> 100 µM
